# Most compounds without a hit are left out; they make up all but 2.7% or so of the library.
# CSN inh: inhibitors of CSN-mediated cullin deneddylation, primary screen, biochemical, fluorescence polarization, uHTS. Purified CSN, SCF-Nedd8-OG deneddylation. AID 651999, 2013. 360,000 compounds, 0.38% hits. inhibition, % at 12.5 µM. COP9 signalosome complex subunit 5 (Homo sapiens), Q92905;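 active means pattern-corrected inhibition above about 35%, with an unprinted fluorescence ratio check between 0.5 and 1.5, limit read from the data, passing the limit was not always enough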;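 further: 0% = enzyme with substrate and 100% = substrate without enzyme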
# Target sequence (Q92905 whole entry, looked up, one chain of several): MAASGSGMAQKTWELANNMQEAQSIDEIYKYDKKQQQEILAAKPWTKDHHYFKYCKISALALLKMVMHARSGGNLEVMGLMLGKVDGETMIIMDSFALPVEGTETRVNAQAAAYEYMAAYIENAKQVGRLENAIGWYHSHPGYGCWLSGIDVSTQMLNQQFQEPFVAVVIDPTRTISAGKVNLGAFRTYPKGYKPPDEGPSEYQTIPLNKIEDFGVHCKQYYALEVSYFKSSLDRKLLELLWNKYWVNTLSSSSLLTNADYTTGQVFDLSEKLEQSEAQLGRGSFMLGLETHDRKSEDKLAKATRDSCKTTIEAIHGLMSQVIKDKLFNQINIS
#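 Assay system: Purified human Csn5 enzyme expressed in HEK293T cells | Amount: Enzyme 0.24 nM | Measured by: Fluorescence polarization readout | Medium: Tris/NaCl/DTT buffer, pH 7.5 | Compound dosing: One concentration, 12.5 µM, 0.25% DMSO | Times: 90 min incubation of compound, enzyme and substrate at room temperature | Control set: no-enzyme wells high, enzyme-with-substrate wells low | Read-out: % inhibition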
# PP1 inh: PP1-alpha phosphatase inhibitors, primary screen, counter-screen for PP5 inhibitor project, biochemical, fluorescence, OMFP substrate, single point; Serine/threonine-protein phosphatase PP1-alpha catalytic subunit (Homo sapiens), P62136; purified PP1alpha; inhibition, % at 6.7 µM; 320,000 compounds, 0.9% hits; AID 2235, 2010;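 active means inhibition above the mean inhibition of all tested compounds plus 3 SD, computed separately for each screening campaign, cut at about 15% in these data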
# NadD inh: inhibitors of S. aureus NadD, primary screen, biochemical, colorimetric, uHTS | purified NadD enzyme, colorimetric absorbance read-out | AID 602399, 2012 | Nicotinate-nucleotide adenylyltransferase NadD (Staphylococcus aureus N315) | inhibition, % at 20 µM | 360,000 compounds, 0.78% hits; in the data active means inhibition above about 26%
# HNF4A DNA FP: change in binding of human HNF4A to DNA, primary screen, biochemical, fluorescence polarization, FITC-DNA; 1 h; activity change, % at 10 µM; 360,000 compounds, 0.3% hits; in the data active means activity change above about 30%, passing the limit was not always enough
# Rpn11 block: Rpn11 (PSMD14) deubiquitinase inhibitors, primary screen, biochemical, fluorescence polarization, uHTS; 26S proteasome non-ATPase regulatory subunit 14 (Homo sapiens), O00487; human 26S proteasome, Ub4-pepOG fluorescence polarization; 20S core pre-blocked with epoxomicin; inhibition, % at 20 µM; 360,000 compounds, 0.59% hits;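 active means inhibition at 20 µM, scaled to each plate's controls, above about 33%, limit read from the data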
# Target sequence (O00487 whole entry, looked up): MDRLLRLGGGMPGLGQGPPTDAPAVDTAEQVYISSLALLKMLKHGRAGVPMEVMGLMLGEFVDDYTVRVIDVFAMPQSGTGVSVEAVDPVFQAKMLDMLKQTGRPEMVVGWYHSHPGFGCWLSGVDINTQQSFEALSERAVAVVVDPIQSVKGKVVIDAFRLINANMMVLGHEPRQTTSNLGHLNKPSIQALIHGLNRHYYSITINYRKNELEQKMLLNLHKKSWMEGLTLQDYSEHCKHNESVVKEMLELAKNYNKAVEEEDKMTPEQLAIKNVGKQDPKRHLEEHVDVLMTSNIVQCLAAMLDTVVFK
# TPT1 inh: Candida albicans TPT1 enzyme inhibitors, primary screen, biochemical, fluorescence polarization | tRNA 2'-phosphotransferase TPT1 (Candida albicans SC5314) | recombinant caTPT1, FP RNA substrate dephosphorylation | inhibition, % at 5 µM | 300,000 compounds, 0.81% hits;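 active means inhibition above the mean of all tested compounds plus 3 SD, set per screening campaign, cut at about 24% in these data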;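 further: plate controls were DMSO alone for no effect and ferristatin control at 100 nM for full effect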
# * hit, by the source's call; · = no result shown.
SMILES,CSN inh,PP1 inh,NadD inh,HNF4A DNA FP,Rpn11 block,TPT1 inh
COc1cc(Cl)c(C)cc1NC(=O)COC(=O)c1ccc(CN2CCCC2=O)cc1,-3.2,-1.3,-3.4,2.9,3.9,·
N=C(N)c1ccc(N=Nc2c(O)ccc3c2[nH]c2ccccc23)cc1,105.0,·,42.1*,98.7,23.9,·
CC(=O)Nc1ccc(S(=O)(=O)N2CCN(C(=O)c3ncoc3-c3ccc(C)cc3)CC2)cc1,-2.2,3.7,-0.9,2.2,0.0,1.3
CCNC(=O)C1(C)CCCN(C(=O)c2cc(C)n(C(C)(C)C)n2)C1 (centres undefined),-3.9,·,2.6,2.1,4.1,·
COc1ccc(CCNC(=O)C(C)SCc2ccccc2)cc1 (centres undefined),-0.6,-1.2,3.3,0.2,-4.2,-2.6
COC(=O)c1c(NC(=O)CC2Nc3ccccc3NC2=O)sc(C)c1C (centres undefined),8.1,-4.5,-2.4,44.9*,11.3,13.6
COc1ccc2c(c1)c(=O)oc1cc(OCC(=O)N3CCCC(C)C3)ccc12 (centres undefined),-6.7,15.5*,1.9,-3.8,-6.2,-0.2
O=C(CN1C(=O)S/C(=C\c2ccccc2)C1=O)NCCCn1ccnc1,5.6,0.3,5.9,-1.7,-8.7,-1.7
O=C(O)c1ccc2c(c1)C(=O)N(c1cccc(C(=O)/C=C/c3ccccc3)c1)C2=O,44.7*,2.5,5.8,-3.6,8.0,-1.2
C=CCNC(=O)/C(C#N)=C/c1c(N2CCCCCC2)nc2ccccn2c1=O,56.7*,-0.7,0.8,0.7,1.8,1.6
CC(Nc1ccc(F)cc1F)C(=O)NC(=O)NC1CCCCC1 (centres undefined),0.2,2.4,-4.5,144.4*,0.5,0.0
COc1ccc2nc(N3C(=O)C(O)=C(C(=O)c4ccco4)C3c3ccc(C)o3)sc2c1 (centres undefined),9.7,·,17.5,8.4,21.0,·
Cc1ccn2cc(-c3ccc4c(c3)NC(=O)CO4)nc2c1,53.7*,9.8,-6.4,8.2,4.7,2.1
CCOC(=O)c1sc(N/N=C/c2ccccc2)nc1C,-4.2,-2.2,1.7,0.2,9.5,0.0
O=C(Cc1ccccc1F)Nc1nc(-c2ccc(F)c(F)c2)cs1,4.4,5.3,-11.2,-0.4,5.2,-2.2
CC(=O)c1csc(COc2ccccc2)n1,2.1,1.5,-2.8,62.9*,2.2,-1.5
Cc1cc(Br)cn2c(Cc3ccsc3)c(-c3ccc(Cl)cc3)nc12,-0.5,·,3.3,-12.8,-1.6,·
COC(=O)C1C2CC3c4[nH]c5cc(OC)ccc5c4CCN3CC2CC(OC(=O)CC(C)=O)C1OC (centres undefined),10.6,·,5.5,49.0*,·,·
O=C(COc1ccc2c(-c3ccccc3)cc(=O)oc2c1)Nc1cccnc1,49.0*,2.8,3.2,10.6,21.8,1.4
COC(=O)CSc1nc(N)c2c3c(sc2n1)CCCC3,1.0,-0.9,3.8,-2.0,3.9,-6.3
CCCc1ccc(Oc2cc(C)nc(N3CCOCC3)n2)cc1,94.2*,-1.6,-9.0,3.5,-0.6,0.8
Cc1ccc(NC(=O)Nc2ccc3c(c2)OCO3)c(Br)c1,1.3,16.7*,-4.8,-0.3,-12.8,-1.0
O=C(Nc1ccncc1)C1CCN(S(=O)(=O)c2c(Cl)cccc2Cl)CC1,3.4,-3.1,-4.7,1.5,-9.6,5.1
O=C(COc1ccc2c3c(c(=O)oc2c1)CCC3)NCCCN1CCCC1=O,-1.5,-1.3,-1.2,4.4,-2.3,1.9
Cc1[nH]n(C(N)=S)c(=O)c1N=Nc1cc(-c2ccc(Br)cc2)[nH]n1,-7.1,7.3,42.6*,2.2,8.5,-1.4
SMILES,CSN inh,PP1 inh,NadD inh,HNF4A DNA FP,Rpn11 block,TPT1 inh
COc1ccc(C2NC(=S)NC3=C2CCCC3=C2SCCS2)cc1 (centres undefined),1.8,2.6,61.2*,1.3,9.8,2.3
Cc1cc(OCCCC(=O)NCCc2nnc3ccccn23)ccc1Cl,0.7,·,-4.1,-2.0,-4.8,·
O=C(OCC(=O)N1CCN(c2ccccc2)CC1)c1cc(F)c(F)cc1Cl,-1.3,·,-1.0,-2.4,-6.1,·
O=C(NCc1ccc(Cl)cc1)c1cccc2c1C(=O)N(CC1CCCO1)C2 (centres undefined),0.4,0.8,-2.4,-0.2,0.6,-1.9
O=C(CCn1cccn1)Nc1ccc2c(c1)OCO2,0.7,0.2,0.9,1.0,1.8,-1.0
Cc1cc(=O)oc2cc(NC(=O)COc3ccccc3[N+](=O)[O-])ccc12,70.8*,-0.9,-2.3,-1.9,-2.2,·
COc1cc(C#Cc2c(-c3cncn3C)n(C)c3ccc(Br)cc23)cc(OC)c1,-8.0,·,17.2,-1.1,3.5,·
COc1ccccc1NC(=O)C(C)Sc1nnc2ccccn12 (centres undefined),-2.4,-5.7,-2.8,-0.6,-1.4,·
O=C1CCC([N+](=O)[O-])C(c2ccccc2C(F)(F)F)N1 (centres undefined),5.7,-4.1,-3.8,3.3,4.6,-1.3
Cc1cc(C)c2nc(-c3ccccn3)cc(C(=O)Nc3ccc(S(=O)(=O)Nc4cc(C)on4)cc3)c2c1,10.0,10.0,61.2*,-3.0,10.7,-0.3
COC(=O)C1=C(C)N(Cc2ccccc2)C(=NCCCCO)N[C@H]1c1ccccc1,·,15.5*,·,·,·,-2.9
CC(C)NC(=O)Cn1nnc(-c2ccccc2)c1COc1ccc2ccccc2c1,-6.3,·,-5.0,0.0,0.7,·
CCOC(=O)c1sc(NC(=O)CSc2n[nH]c(-c3ccncc3)n2)c(C#N)c1C,0.3,3.4,8.8,0.9,2.4,-0.5
O=C(NCc1cccs1)c1nc2c(nnn2Cc2ccccc2Cl)c(=O)[nH]1,-6.5,21.2*,4.3,1.6,15.4,-1.4
O=C(COc1ccc2c(-c3ccccc3)cc(=O)oc2c1)NCc1ccccn1,-2.5,-0.5,-4.1,1.3,-8.8,-1.3
COc1ccc(C2C(C(=O)c3ccco3)=C(O)C(=O)N2c2nnc(C)s2)cc1 (centres undefined),1.0,-1.0,4.6,-16.0,-42.6,-5.1
Cc1ccc(S(=O)(=O)c2c(N)n(/N=C/c3ccco3)c3nc4ccccc4nc23)cc1C,21.1,-2.1,53.8*,17.7,·,10.8
